# Measured values collected from several papers.
# Protocols differ between the studies behind these lines.
# Target: Serine/threonine-protein kinase N2 (PKN2, Homo sapiens, UniProt Q16513)
Structure (SMILES),effect on,method,tested at,remaining binding [%]
COc1ccnn2ncc(-c3ccnc(N(C)C)n3)c12,binding,,1 µM,87
Cn1nc(C(=O)NCc2ccc(C(=O)O)cc2)cc1-c1ccc2[nH]ccc2c1,cell-free assay,competition with immobilised ligand,0.1 µM,100
O=C(c1ccc(Nc2ncc(Cl)c(-c3ccc(Cl)s3)n2)cc1)N1CCC(N2CCCC2)CC1,binding,competition with immobilised ligand,1 µM,56
C=CC(=O)N1CCC(C(=O)NCC(=O)N2CCN(c3nc(-c4cnc(N)nc4C(F)F)nc(N4CCOCC4)n3)CC2)CC1,binding,competition with immobilised ligand,1 µM,84
F[C@@H]1CCN(c2nccc(-c3cnn4ncccc34)n2)C1,binding,,1 µM,100
COc1cnc(Nc2cccc(S(N)(=O)=O)c2)nc1N1CCN(c2ccccc2)CC1,binding,competition with immobilised ligand,1 µM,100
C[C@@H]1CN(c2cc(-c3nn(C)c4ccc(OC5(C)CC5)cc34)ncn2)C[C@H](C)O1,cell-free assay,competition with immobilised ligand,1 µM,100
COc1ncc2cc3ccccc3nc2c1C#N,cell-free assay,competition with immobilised ligand,5 µM,80
N[C@@H]1CCN(c2nccc(-c3cnn4ncccc34)n2)C1,binding,,1 µM,100
CC(=O)Nc1c(C(C)=O)c(=O)n(C)c2nc(-c3ccc(Cl)cc3Cl)c(-c3ccc(Cl)cc3)cc12,cell-free assay,competition with immobilised ligand,1 µM,100
C[C@H]1CCN(c2nccc(-c3cnn4ncccc34)n2)C1,binding,,1 µM,95
O=C(NCCCN1CCOCC1)c1ccc(Nc2nccc(-c3cc4ccccc4s3)n2)cc1,binding,competition with immobilised ligand,1 µM,53
O=C(NCC1CCOCC1)c1n[nH]cc1NC(=O)c1c(F)cccc1F,binding,competition with immobilised ligand,1 µM,89
C[C@@H]1CN(c2cc(-c3n[nH]c4ccc(OC5(C)CC5)cc34)ncn2)C[C@H](C)O1,cell-free assay,competition with immobilised ligand,0.1 µM,89
c1cncc(-c2cccc(Nc3nccc(NC4CCCCC4)n3)c2)c1,binding,competition with immobilised ligand,10 µM,43
Cc1c(NC(=O)c2cc(C(N)=O)nc3cc(F)ccc23)c(C(F)(F)F)nn1Cc1ccc(C#N)cc1,cell-free assay,competition with immobilised ligand,1 µM,81
Cc1cnn2ncc(-c3ccnc(N(C)C)n3)c2c1,binding,,1 µM,94
C[C@H](c1ccc(F)cc1)N(Cc1cccc(C(=O)O)c1)C(=O)c1cnc2ccccc2c1,cell-free assay,competition with immobilised ligand,1 µM,86
C[C@@H](c1ccc(-n2cnc3c(N)ncnc32)cc1)N1CCc2nn(C)c(Cc3ccccc3)c2C1=O,binding,competition with immobilised ligand,0.1 µM,84
O=C(c1ccc(Nc2ncc(Cl)c(-c3cc4ccccc4s3)n2)cc1)N1CCC(N2CCCC2)CC1,binding,competition with immobilised ligand,1 µM,11
Cc1nc(C2CCN(C(=O)c3ccc(OC(F)(F)F)cc3N)CC2)c2ncc(N3CCN(C)CC3)cc2n1,cell-free assay,competition with immobilised ligand,1 µM,100
CN(CCCC(F)(F)F)c1nccc(-c2cnn3ncccc23)n1,binding,,1 µM,74
